# From ChEMBL document CHEMBL3808334, “Synthesis and in vitro evaluation of novel triazine analogues as anticancer agents and their interaction studies with bovine serum albumin” (Eur J Med Chem, 2016)
# Tests used:
# SK-MEL-2 = assay: Growth inhibition of human SK-MEL-2 cells assessed as cell growth at 10^-8 M incubated for 48 hrs by sulforhodamine B assay; format: functional; settings: SK-MEL-2, 48 h, read-out: Activity
# SK-MEL-5 = assay: Growth inhibition of human SK-MEL-5 cells assessed as cell growth at 10 uM incubated for 48 hrs by sulforhodamine B assay; format: functional; settings: SK-MEL-5, 48 h, read-out: Activity
# [1] = Growth inhibition of human DU145 cells assessed as cell growth at 10^-5 M incubated for 48 hrs by sulforhodamine B assay; format: functional; settings: DU-145, 48 h, read-out: Activity
# How it was run: (§1)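 Cells seeded at 5,000–40,000/well according to doubling time and preincubated 24 h at 37 °C, 5% CO2. Time-zero plates were TCA-fixed. DMSO concentrate was diluted in medium with 50 µg/ml gentamicin to give five concentrations (10-fold or ½ log steps), then exposed 48 h. Cells were TCA-fixed, stained with 0.4% SRB and read at 515 nm. Percent growth was taken against time-zero and control; GI50, TGI and LC50 derived.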
# [2] = Growth inhibition of human Hs 578T cells assessed as cell growth at 10^-8 M incubated for 48 hrs by sulforhodamine B assay; format: functional; settings: read-out: Activity
# [3] = Growth inhibition of human HOP92 cells incubated for 48 hrs by sulforhodamine B assay; format: functional; settings: HOP-92, 48 h; how it was run: as §1
# [4] = Growth inhibition of human HOP92 cells assessed as cell growth at 10^-5 M incubated for 48 hrs by sulforhodamine B assay; format: functional; settings: HOP-92, 48 h, read-out: Activity
# NCI-H226 = assay: Growth inhibition of human NCI-H226 cells assessed as cell growth at 10^-5 M incubated for 48 hrs by sulforhodamine B assay; format: functional; settings: NCI-H226, 48 h, read-out: Activity
# [5] = Growth inhibition of human PC3 cells assessed as cell growth at 10 uM incubated for 48 hrs by sulforhodamine B assay; format: functional; settings: PC-3, 48 h, read-out: Activity
# [6] = Growth inhibition of human HCT116 cells assessed as cell growth at 10 uM incubated for 48 hrs by sulforhodamine B assay; format: functional; settings: HCT-116, 48 h, read-out: Activity
# How it was run: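 Primary screen at one dose (10 µM) across 60 human cancer cell lines. Readout was growth percent relative to untreated control and time-zero.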
# MDA-MB-231 = assay: Growth inhibition of human MDA-MB-231 cells assessed as cell growth at 10^-5 M incubated for 48 hrs by sulforhodamine B assay; format: functional; settings: MDA-MB-231, 48 h, read-out: Activity
# NCI-H322M = assay: Growth inhibition of human NCI-H322M cells assessed as cell growth at 10^-4 M incubated for 48 hrs by sulforhodamine B assay; format: functional; settings: read-out: Activity
# [7] = Growth inhibition of human SF539 cells assessed as cell growth at 10^-8 M incubated for 48 hrs by sulforhodamine B assay; format: functional; settings: SF-539, 48 h, read-out: Activity
# M14 = assay: Growth inhibition of human M14 cells assessed as cell growth at 10^-6 M incubated for 48 hrs by sulforhodamine B assay; format: functional; settings: M14, 48 h, read-out: Activity
# [8] = Growth inhibition of human DU145 cells assessed as cell growth at 10^-7 M incubated for 48 hrs by sulforhodamine B assay; format: functional; settings: DU-145, 48 h, read-out: Activity; how it was run: as §1
# [9] = Growth inhibition of human HOP92 cells assessed as cell growth at 10 uM incubated for 48 hrs by sulforhodamine B assay; format: functional; settings: HOP-92, 48 h, read-out: Activity
# [10] = Growth inhibition of human LOXIMVI cells incubated for 48 hrs by sulforhodamine B assay; format: functional; settings: LOX IMVI
# How it was run: (§2)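 Cells were plated at 5,000–40,000 per well according to doubling time and preincubated 24 h at 37 °C in 5% CO2; time-zero plates were then TCA-fixed. Five concentrations (10-fold or ½-log dilutions, DMSO stock) were incubated 48 h. Cells were TCA-fixed, stained with 0.4% SRB and read at 515 nm. GI50 was taken where [(Ti−Tz)/(C−Tz)]×100 = 50.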
# [11] = Growth inhibition of human RXF393 cells incubated for 48 hrs by sulforhodamine B assay; format: functional; settings: RXF 393, 48 h; how it was run: as §2
# Albumin = Albumin (Bos taurus, UniProt P02769); assay: Binding affinity to bovine serum albumin assessed as red shift in emission intensity up to 20 uM by fluorescence spectroscopic analysis relative to control; format: ADME; settings: cattle, isolated protein
# Sequence of Albumin (P02769 whole entry): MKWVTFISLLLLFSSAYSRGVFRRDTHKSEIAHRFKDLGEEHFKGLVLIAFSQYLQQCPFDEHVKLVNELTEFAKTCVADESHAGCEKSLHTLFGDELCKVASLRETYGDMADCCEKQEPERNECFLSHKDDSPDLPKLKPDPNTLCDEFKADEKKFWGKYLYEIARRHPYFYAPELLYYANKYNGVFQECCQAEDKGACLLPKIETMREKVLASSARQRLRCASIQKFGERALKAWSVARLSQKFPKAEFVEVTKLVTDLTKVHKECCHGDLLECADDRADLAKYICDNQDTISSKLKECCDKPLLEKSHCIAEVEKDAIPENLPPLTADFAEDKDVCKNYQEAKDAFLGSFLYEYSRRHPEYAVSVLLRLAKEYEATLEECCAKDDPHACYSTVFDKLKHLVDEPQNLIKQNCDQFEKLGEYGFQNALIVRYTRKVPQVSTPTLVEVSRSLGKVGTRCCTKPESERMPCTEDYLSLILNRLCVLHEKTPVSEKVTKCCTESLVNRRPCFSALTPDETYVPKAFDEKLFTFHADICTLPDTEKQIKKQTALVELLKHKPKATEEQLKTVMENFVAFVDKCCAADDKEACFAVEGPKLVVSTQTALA
# How it was run: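 Fluorescence titration of 10 µM BSA in 0.1 M phosphate buffer pH 7.4 with compound at 0–20 µM, diluted from DMSO stocks. Excitation 280 nm, slit 10 nm, 1 cm quartz cell, 300 K. Changes in the 350 nm Trp emission, new bands near 370–373 nm and isoemissive points are read against BSA alone.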
# A498 = assay: Growth inhibition of human A498 cells assessed as cell growth at 10^-6 M incubated for 48 hrs by sulforhodamine B assay; format: functional; settings: A498, 48 h, read-out: Activity
# How it was run: (§3)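 Five-dose assay: five concentrations from 10-fold or ½-log serial dilutions. Cells are plated at 5,000–40,000 per well according to doubling time, grown 24 h, then exposed 48 h at 37 °C, 5% CO₂. Fixed with cold 50% TCA (final addition) for 60 min at 4 °C and stained with 0.4% SRB in 1% acetic acid. Bound dye is solubilized in 10 mM Tris base and read at 515 nm. GI₅₀ is where [(Ti−Tz)/(C−Tz)]×100 = 50, with a time-zero plate as Tz.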
# SR = assay: Growth inhibition of human SR cells assessed as cell growth at 10^-6 M incubated for 48 hrs by sulforhodamine B assay; format: functional; settings: read-out: Activity
# [12] = Growth inhibition of human BT549 cells assessed as cell growth at 10^-5 M incubated for 48 hrs by sulforhodamine B assay; format: functional; settings: BT-549, 48 h, read-out: Activity; how it was run: as §3
# [13] = Growth inhibition of human SF539 cells assessed as cell growth at 10^-7 M incubated for 48 hrs by sulforhodamine B assay; format: functional; settings: SF-539, 48 h, read-out: Activity
# [14] = Growth inhibition of human SF295 cells incubated for 48 hrs by sulforhodamine B assay; format: functional; settings: SF-295, 48 h; how it was run: as §2
# [15] = Growth inhibition of human Caki1 cells assessed as cell growth at 10^-6 M incubated for 48 hrs by sulforhodamine B assay; format: functional; settings: CAKI-1, 48 h, read-out: Activity; how it was run: as §1
# 786-0 = assay: Growth inhibition of human 786-0 cells assessed as cell growth at 10^-8 M incubated for 48 hrs by sulforhodamine B assay; format: functional; settings: 786-0, 48 h, read-out: Activity; how it was run: as §3
# [16] = read-out: LC50 (the source's name)
# [17] = read-out: pLC50 (the source's name) (converted)
compound,measurement,setting,value
Clc1ccc(-c2nc(Nc3ccc(-c4nc5ccccc5[nH]4)cc3)nc(N3CCOCC3)n2)cc1,growth at 0.01 µM,SK-MEL-2,99%
same,growth at 10 µM,SK-MEL-5,-97.6%
same,growth at 10 µM,[1],-93%
same,growth at 0.01 µM,[2],90%
same,GI50,[3]; read-out: GI50,1300 nM
same,LC50 (concentration killing 50% of starting cells),[3]; read-out: LC50,5610 nM
same,TGI,[3]; read-out: TGI,2700 nM
same,GI50,[3]; read-out: pGI50 (converted),1290 nM
same,LC50 (concentration killing 50% of starting cells),[3]; read-out: pLC50 (converted),5620 nM
same,TGI,[3]; read-out: pTGI (converted),2690 nM
same,growth at 10 µM,[4],-90%
same,growth at 10 µM,NCI-H226,-55%
same,growth at 10 µM,[5],-93.5%
same,growth at 10 µM,[6],-85.5%
same,growth at 10 µM,MDA-MB-231,-76%
same,growth at 100 µM,NCI-H322M,-22%
same,growth at 0.01 µM,[7],98%
same,growth at 1 µM,M14,18%
same,growth at 0.1 µM,[8],96%
same,growth at 10 µM,[9],-72.1%
same,GI50,[10]; read-out: GI50,189 nM
same,GI50,[10]; read-out: pGI50 (converted),191 nM
same,GI50,[11]; read-out: GI50,222 nM
same,TGI,[11]; read-out: TGI,450 nM
same,GI50,[11]; read-out: pGI50 (converted),224 nM
same,TGI,[11]; read-out: pTGI (converted),447 nM
same,Activity,Albumin,22 nm
same,growth at 1 µM,A498,89%
same,growth at 1 µM,SR,-19%
same,growth at 10 µM,[12],-66%
same,growth at 0.1 µM,[13],98%
same,GI50,[14]; read-out: GI50,1470 nM
same,TGI,[14]; read-out: TGI,2990 nM
same,GI50,[14]; read-out: pGI50 (converted),1480 nM
same,TGI,[14]; read-out: pTGI (converted),3020 nM
same,growth at 1 µM,[15],76%
same,growth at 0.01 µM,786-0,99%
c1ccc2[nH]c(-c3ccc(Nc4nc(N5CCCCC5)nc(N5CCOCC5)n4)cc3)nc2c1,growth at 0.01 µM,SK-MEL-2,97%
same,growth at 10 µM,SK-MEL-5,-90.8%
same,growth at 10 µM,[1],23%
same,growth at 0.01 µM,[2],96%
same,GI50,[3]; read-out: GI50,1990 nM
same,LC50 (concentration killing 50% of starting cells),[3]; read-out: LC50,9340 nM
same,TGI,[3]; read-out: TGI,4320 nM
same,GI50,[3]; read-out: pGI50 (converted),2000 nM
same,LC50 (concentration killing 50% of starting cells),[3]; read-out: pLC50 (converted),9330 nM
same,TGI,[3]; read-out: pTGI (converted),4370 nM
same,growth at 10 µM,[4],-54%
same,growth at 10 µM,NCI-H226,12%
same,growth at 10 µM,[5],12.4%
same,growth at 10 µM,[6],9.65%
same,growth at 10 µM,MDA-MB-231,-13%
same,growth at 100 µM,NCI-H322M,10%
same,growth at 0.01 µM,[7],99%
same,growth at 1 µM,M14,93%
same,growth at 0.1 µM,[8],104%
same,growth at 10 µM,[9],43.4%
same,GI50,[10]; read-out: GI50,1750 nM
same,CC50,[10]; [16],7310 nM
same,TGI,[10]; read-out: TGI,3580 nM
same,GI50,[10]; read-out: pGI50 (converted),1740 nM
same,CC50,[10]; [17],7240 nM
same,TGI,[10]; read-out: pTGI (converted),3550 nM
same,GI50,[11]; read-out: GI50,808 nM
same,CC50,[11]; [16],> 100000 nM
same,TGI,[11]; read-out: TGI,3280 nM
same,GI50,[11]; read-out: pGI50 (converted),813 nM
same,CC50,[11]; [17],> 100000 nM
same,TGI,[11]; read-out: pTGI (converted),3310 nM
same,Activity,Albumin,25 nm
same,growth at 1 µM,A498,83%
same,growth at 1 µM,SR,44%
same,growth at 10 µM,[12],-35%
same,growth at 0.1 µM,[13],96%
same,GI50,[14]; read-out: GI50,1850 nM
same,CC50,[14]; [16],34600 nM
same,TGI,[14]; read-out: TGI,4600 nM
same,GI50,[14]; read-out: pGI50 (converted),1860 nM
same,CC50,[14]; [17],34700 nM
same,TGI,[14]; read-out: pTGI (converted),4570 nM
same,growth at 1 µM,[15],87%
same,growth at 0.01 µM,786-0,99%
